Holding throughout (assay type): functional
One experiment deals with Enterococcus faecalis. As to the kind of experiment: Antimicrobial activity against vancomycin-resistant Enterococcus faecalis 1528 R10 by broth microdilution method. The procedure, abridged: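 MIC read-out by standard broth microdilution against E. faecalis 1528 R10, run in the same panel as Bacillus subtilis ATCC 6633 and Mycobacterium vaccae IMET 10670.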
For orientation: In broth dilution the organism is exposed to a series of concentrations in liquid medium.

For another experiment, the system named is Mycolicibacterium vaccae. Briefly: Antimicrobial activity against Mycobacterium vaccae ATCC IMET 10670 by broth microdilution method.
For another experiment, the system named is Bacillus subtilis. As to the kind of experiment: Antimicrobial activity against Bacillus subtilis ATCC 6633 by broth microdilution method.

Converted amounts (≈) assume the structure as drawn.

By MIC is commonly meant the lowest concentration that inhibits growth of the organism. A high value points to a need for much substance. As to `CC1=CC(=O)C[C@]2(C)C[C@@H](O)[C@H](C(C)(C)O)C[C@@H]12` (relative stereo) [KANDENOL A], the minimal inhibitory concentration (MIC) was > 100 µg/mL in the experiment on Enterococcus faecalis, 12.5 µg/mL (≈ 49.5 µM) in the experiment on Mycolicibacterium vaccae and 50 µg/mL (≈ 198 µM) in the experiment on Bacillus subtilis.
The corresponding values for `CC1=CC(=O)C[C@]2(C)C[C@@H](O)[C@H](C(C)(C)O)C[C@@]12O` (relative stereo) [KANDENOL B] are > 100 µg/mL, 12.5 µg/mL (≈ 46.6 µM) and 50 µg/mL (≈ 186 µM).
The corresponding values for `O=C(O)c1cn(C2CC2)c2cc(N3CCNCC3)c(F)cc2c1=O` [CIPROFLOXACIN] are 0.78 µg/mL (≈ 2.35 µM), 0.1 µg/mL (≈ 0.302 µM) and < 0.05 µg/mL.
Regarding `CC1=CC(=O)C[C@]2(C)C[C@@H](O)[C@H](C(C)(C)O)C[C@@]12OO` [KANDENOL C], the MIC is > 100 µg/mL against Enterococcus faecalis, 12.5 µg/mL (≈ 44 µM) in the experiment on Mycolicibacterium vaccae and > 100 µg/mL against Bacillus subtilis.
Consider `CC1=CC(=O)C[C@]2(C)CC[C@H](C(C)(C)O)C[C@@]12OO` [KANDENOL D], for which the MIC is > 100 µg/mL in the experiment with Enterococcus faecalis, 25 µg/mL (≈ 93.2 µM) in the experiment with Mycolicibacterium vaccae and 50 µg/mL (≈ 186 µM) in the experiment with Bacillus subtilis.
With `CC1=CC(=O)C[C@]2(C)C[C@@H](O)[C@@H]3C[C@@]12OC3(C)C` [KANDENOL E], the minimal inhibitory concentration (MIC) in the experiment with Enterococcus faecalis was > 100 µg/mL; against Mycolicibacterium vaccae it was 12.5 µg/mL (≈ 49.9 µM); against Bacillus subtilis it was 50 µg/mL (≈ 200 µM).

The record behind these values is ChEMBL document CHEMBL2203076, “Kandenols A-E, eudesmenes from an endophytic Streptomyces sp. of the mangrove tree Kandelia candel” (2012).
